# Bioassay records as filed in PubChem BioAssay.
# STEP inh: STEP phosphatase inhibitors, primary screen, biochemical, fluorescence intensity, uHTS; recombinant STEP, OMFP fluorogenic substrate; inhibition, % at 20 µM; actives 0.25% (n = 360,000); AID 588621, 2011;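 active means inhibition at 20 µM, scaled per plate between control wells, above about 37%, limit read from the data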;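 further: 0% = DMSO with enzyme and substrate and 100% = substrate only without enzyme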
# Target sequence (P54829 whole entry, looked up): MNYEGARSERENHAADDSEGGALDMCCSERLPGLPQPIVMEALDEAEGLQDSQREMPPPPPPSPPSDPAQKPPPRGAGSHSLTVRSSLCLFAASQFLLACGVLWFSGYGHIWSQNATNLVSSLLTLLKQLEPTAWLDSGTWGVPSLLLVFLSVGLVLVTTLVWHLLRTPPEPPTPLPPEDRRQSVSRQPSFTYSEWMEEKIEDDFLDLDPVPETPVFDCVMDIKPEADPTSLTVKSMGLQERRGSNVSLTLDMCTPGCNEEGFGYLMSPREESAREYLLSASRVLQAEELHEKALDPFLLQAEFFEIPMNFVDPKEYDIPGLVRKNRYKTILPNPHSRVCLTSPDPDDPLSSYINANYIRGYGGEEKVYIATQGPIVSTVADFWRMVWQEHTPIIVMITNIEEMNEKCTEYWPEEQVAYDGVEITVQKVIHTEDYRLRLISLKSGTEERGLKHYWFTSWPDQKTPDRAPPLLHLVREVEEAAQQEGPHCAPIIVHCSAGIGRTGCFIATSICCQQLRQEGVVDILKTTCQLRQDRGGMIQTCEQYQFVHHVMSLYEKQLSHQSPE
#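 Assay system: isolated STEP enzyme / Timing: 20 min at room temperature, dark / Doses: 20 µM, 1% DMSO / Technique: fluorescence intensity, excitation 480 nm, emission 540 nm / Reagent: fluorogenic phosphatase substrate OMFP at 25 µM final / Measure: percent inhibition scaled to no-enzyme and uninhibited-enzyme controls, plate-pattern corrected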
# Scp1 inh: Scp-1 phosphatase inhibitors, primary screen, biochemical, colorimetric, uHTS; Carboxy-terminal domain RNA polymerase II polypeptide A small phosphatase 1 (Homo …; Recombinant Scp1, phosphopeptide, malachite green phosphate absorbance; actives 0.88% (n = 340,000); inhibition, % at 20 µM;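 active means inhibition above about 50% at 20 µM, limit read from the data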;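 further: plate controls were DMSO wells with enzyme for no effect and wells lacking enzyme for full effect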
# Target sequence (Q9GZU7 76-261 limits assumed): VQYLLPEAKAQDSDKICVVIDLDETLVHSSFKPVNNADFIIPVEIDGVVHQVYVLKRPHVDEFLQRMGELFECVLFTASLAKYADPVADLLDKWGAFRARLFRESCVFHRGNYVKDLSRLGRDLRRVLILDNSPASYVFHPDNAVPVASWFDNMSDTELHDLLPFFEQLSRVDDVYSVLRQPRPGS
#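 Test system: SCP-1 phosphatase catalytic domain, residues 76-261; measured by: colorimetric phosphate reagent with accelerator and stabiliser, absorbance at 630 nm; timing: enzyme reaction 45 min at room temperature, colour 5 min, stabilisation 30 min; also added: Phosphorylated 17-residue peptide substrate; compound dosing: one concentration, 20 µM, with 1.0% DMSO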
# LMPTP inh: LMPTP phosphatase inhibitors, primary screen, biochemical, fluorescence intensity, uHTS; Low molecular weight phosphotyrosine protein phosphatase (Homo sapiens), P24666; actives 0.22% (n = 360,000); inhibition, % at 20 µM; recombinant LMPTP-A, OMFP fluorogenic substrate; AID 651560, 2012;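 active means compounds that cut the enzyme signal by at least half of the control window in the single-dose screen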;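 further: plate controls were DMSO wells with enzyme plus substrate for no effect and substrate without enzyme for full effect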
#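 Test system: LMPTP-A phosphatase enzyme. Amount: LMPTP-A at 0.625 nM final in the reaction. Reagent: OMFP substrate, 400 µM final. Times: 50 min at room temperature. Signal: endpoint fluorescence intensity from OMFP dephosphorylation. Read-out basis: % inhibition. Benchmarks: no-enzyme and uninhibited controls.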
# SUMO1 PPI mod: modulators of SUMO1 protein-protein interactions, primary screen, biochemical, uHTS. Small ubiquitin-related modifier 1 (Homo sapiens), P63165. SUMO1 binding to a labelled peptide, TR-FRET, 1 h. inhibition, % at 20 µM. actives 0.33% (n = 360,000); in the data active means inhibition above about 37%
# DNMT1 inh: human DNMT1 methyltransferase inhibitors, primary screen, biochemical, molecular beacon, fluorescence, HinP1I cleavage, uHTS | DNA (cytosine-5)-methyltransferase 1 (Homo sapiens), P26358 | inhibition (reported as % activation of signal), % at 10 µM | actives 0.83% (n = 360,000) | AID 588458, 2011; in the data active means inhibition above about 50%
# DNMT1 interf DR: spectral interference with molecular beacon fluorescence, dose response, artefact control for DNMT1 inhibitor project, biochemical, fluorescent molecular beacon | shares compounds with DNMT1 inh | IC50, µM | 200 tested, under 10 active | spectral interference counter-screen; call rule not given here
# DNMT1 confirm: DNMT1 methyltransferase inhibitor retest, confirmation, biochemical, molecular beacon, fluorescence, single concentration; shares compounds with DNMT1 inh; DNMT1 molecular beacon HinP1I cleavage; inhibition, % at 10 µM; actives 8% (n = 2,300);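 active means average inhibition of at least 30% in the single-concentration confirmation test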
# DNMT1 interf: counter-screen for DNMT1 inhibitors: spectral interference; actives 1% (n = 2,300); AID 602387; shares compounds with DNMT1 inh; DNMT1 molecular beacon spectral interference counterscreen, fluorescence 485/520; activation (fluorescence interference), % at 10 µM;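 active means activation of at least 30% at 10 µM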;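 further: DNMT1 catalytic domain with a HinP1I cleavage step and a FAM/dabcyl DNA beacon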
# Numbers without * were called inactive; / = no result shown. Compounds with a hit are over-represented: about 1.7% of the library has one in this group of screens.
SMILES,STEP inh,Scp1 inh,LMPTP inh,SUMO1 PPI mod,DNMT1 inh,DNMT1 confirm,DNMT1 interf,others
CCc1nc2ccc(C(=O)NCCC(C)C)cn2c1N(C)Cc1ccc(OC)cc1,0.7,/,2.1,-11.2,1.9,/,/,
CCOc1ccc(NC(=O)CN(C)C(=O)c2cc(-c3ccco3)nc3ccccc23)cc1OCC,1.1,-4.9,1.6,-5.4,-0.8,/,/,
Cc1cccc(NS(=O)(=O)c2ccc3c(c2)NC(=O)CC(=O)N3)c1,-0.2,2.6,-1.0,0.7,0.6,/,/,
CN1CCN(c2ccc(NC(=O)c3ccc(C#N)cc3F)cc2Cl)CC1,1.2,0.4,1.1,4.2,-0.6,/,/,
COc1cc(NC(=O)c2cccc(NC3=NC4CS(=O)(=O)CC4S3)c2)cc(OC)c1OC (centres undefined),-1.7,-8.4,-1.0,3.7,0.7,/,/,
COc1ccc(C(=O)OCC(=O)Nc2ncc([N+](=O)[O-])s2)cc1OC,17.2,51.1*,23.1,28.1,99.4*,86.4*,-4.1,DNMT1 interf DR=>99
O=C(Nc1nnc(-c2ccccc2F)s1)Nc1ccccc1F,0.9,2.1,-1.6,0.8,52.7*,2.6,2.7,
Cc1ccccc1C(=O)Nc1nnc([C@@H]2C[C@H](O)[C@@H](CO)O2)s1,1.6,/,-1.6,0.7,-0.5,/,/,
Cc1ccc(S(=O)(=O)Nc2ccc(Cl)cc2O)cc1,/,/,-0.7,1.9,/,/,/,
CCOC(=O)c1c(NC(=O)COC(=O)c2ccc(O)cc2)sc(C(=O)N(C)C)c1C,0.9,-3.4,0.2,11.6,-5.3,/,/,
COc1ccc(O)c(C(=O)c2cnn(C(=O)c3ccc(C)cc3)c2)c1,2.3,-2.8,-0.5,23.5,54.9*,-0.8,-3.2,
Cc1cc(NC(=O)c2ccco2)c(=O)n(Cc2cccc(C(F)(F)F)c2)c1,0.2,-6.4,1.1,-7.7,65.9*,3.1,4.7,
CCOc1ccc(CCNC(=O)COC(=O)c2ccc(C)s2)cc1OCC,-1.5,1.0,-0.2,2.3,-0.4,/,/,
CCOC(=O)CSc1nsc(SCC(=O)OCC)c1C#N,-0.7,-1.8,-0.5,-3.8,76.3*,-0.6,4.7,
COc1cc2ccc(CC(N)=O)cc2cc1OC,-1.3,/,21.7,7.8,51.8*,-1.2,-1.2,
COCC(=O)Nc1cc(C)cn(Cc2ccccc2Cl)c1=O,1.2,-4.7,-1.7,-3.9,-4.0,/,/,
Cc1cc2c(=O)cc(-c3ccccc3)oc2c(C(=O)O)c1C,-1.7,/,-0.8,4.5,-4.2,/,/,
Cn1c(NNC(=O)c2ccc(C(C)(C)C)cc2)cc(=O)n(C)c1=O,1.4,-3.2,-0.6,-2.0,-1.4,/,/,
Cc1cc(C)n2cc(CSCc3ccccc3)nc2n1,3.0,-4.0,-0.1,-0.9,1.1,/,/,
O=C(CN1C(=O)/C(=C/c2ccc(Cl)cc2)SC1=S)NC1C=CS(=O)(=O)C1 (centres undefined),0.6,4.5,7.0,-13.1,65.5*,5.8,2.5,
O=C(O)CCc1ccc(-c2ccc(Br)cc2)n1Cc1ccco1,2.0,1.8,2.0,6.6,72.9*,9.8,2.0,
Cc1cccc(NC(=O)CSc2nnc(-c3ccco3)c(-c3ccco3)n2)c1C,5.6,62.7*,25.3,34.0,106.1*,5.3,4.9,
COc1ccccc1Nc1cc2cc(Br)ccc2c(=O)[nH]1,17.3,11.4,9.3,22.7,68.7*,-0.1,3.3,
c1ccc(Cn2c(SCc3nc4ccccc4s3)nnc2-c2ccco2)cc1,10.9,25.7,36.7,36.5,103.5*,1.1,6.0,
COc1ccc(Cn2cc(CN3CC(N4CCN(C5CCN(C)CC5)CC4)CS3(=O)=O)nn2)cc1 (centres undefined),/,/,-5.6,-19.0,/,/,/,
SMILES,STEP inh,Scp1 inh,LMPTP inh,SUMO1 PPI mod,DNMT1 inh,DNMT1 confirm,DNMT1 interf,others
O=C(Cn1cncc1-c1ccc([N+](=O)[O-])cc1)Nc1cccc2ccccc12,1.6,13.2,5.8,-13.9,50.1*,7.3,-3.2,
O=C(CN1C(=O)/C(=C\c2ccc(F)cc2)Oc2ccccc21)NCc1ccco1,1.1,-4.9,-1.0,-0.6,51.8*,1.6,3.6,
Cc1cc(=O)oc2c(C)c(OC(C)C(=O)NC(Cc3c[nH]c4ccc(O)cc34)C(=O)O)ccc12 (centres undefined),-0.3,14.9,-0.2,10.0,85.0*,2.5,1.4,
Cc1ccc(S(=O)(=O)CCC(=O)OCn2nnc3ccccc3c2=O)cc1,-2.2,-5.2,-0.6,0.4,-2.5,/,/,
COc1ccc(C(=O)N2CCNC(=O)C2)cc1S(=O)(=O)Nc1ccc(Br)cc1,-0.8,-2.7,-1.3,-2.1,3.6,/,/,
O=C(N/N=C/c1cccc(F)c1)c1cc(-c2ccco2)nc2ccccc12,16.4,81.1*,55.6*,21.7,97.3*,67.8*,1.6,DNMT1 interf DR=>99
O=C(Nc1cccc(Cl)c1)c1nc[nH]c1C(=O)NCCCNC(=O)c1[nH]cnc1C(=O)Nc1cccc(Cl)c1,-0.7,-0.2,1.5,4.3,60.6*,1.9,-3.4,
CC1(C(=O)NCc2ccccc2)CCC(=O)N1CCc1c[nH]c2ccccc12 (centres undefined),-0.7,/,-0.9,0.4,0.8,/,/,
O=C(CCCOc1ccc(Cl)cc1Cl)NNC(=O)c1ccc(NC(=O)c2ccccc2)cc1,6.0,40.7,68.7*,0.3,73.0*,-0.2,-1.8,
COc1ccc2c(c1OC)C(=O)N1c3ccccc3N=C(c3ccc([N+](=O)[O-])cc3)CC21 (centres undefined),0.2,-4.4,-0.1,-25.1,62.4*,-0.4,-2.1,
COc1ccc(NC(=O)c2ccc(N3C(=O)C4CC=C(Cl)CC4C3=O)cc2)cc1 (centres undefined),-2.9,5.2,2.6,-2.0,-16.3,/,/,
C#CCn1c(=NC(=O)c2cccs2)sc2cccc(OC)c21,2.0,16.8,11.1,-5.1,57.9*,3.2,33.4*,
Cc1ccc(-c2[nH]ncc2/C=N/n2c(COc3ccccc3)nc3ccccc3c2=O)cc1,-1.4,-8.0,1.3,-0.6,66.7*,3.1,5.4,
O=C(Nc1ccc(N2CCCC2)cc1)C(c1ccccc1)c1ccccc1,7.4,3.3,3.6,7.9,72.6*,2.2,-1.4,
CCOC(=O)c1cc(-c2ccco2)nn1-c1ccc(C)cc1,-3.1,-6.9,0.4,-1.2,-6.8,/,/,
